Measured values taken from ChEMBL document CHEMBL1125478, “The discovery of (2S,3S)-cis-2-(diphenylmethyl)-N-[(2-methoxyphenyl)methyl]-1- azabicyclo[2.2.2]-octan-3-amine as a novel, nonpeptide substance P antagonisst” (J Med Chem, 1992).

What was measured:
Rattus norvegicus = experiment: Inhibition of SP-induced salvation after intraperitoneal administration of the durg at a concentration of 50 mg/kg in rats; format: functional; settings: ip
How it was run: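 Fasted male Sprague-Dawley rats given compound 50 mg/kg ip in 0.05 N HCl, or saline, 30 min before SP 4.7 nmol/kg by tail vein under pentobarbital. Saliva collected on preweighed swabs until response subsided (about 4 min), weighed. Percent inhibition of SP response.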

Cavia porcellus [1] = experiment: Inhibition of capsaicin-induced plasma extravasation in guinea pig ureter after intraperitoneal injection; format: functional; settings: ip
How it was run: (§1)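 Fasted male Hartley guinea pigs (300-400 g), pentobarbital-anaesthetised; Evans Blue 30 mg/kg iv, then capsaicin 30 μM, 10 mL intraperitoneally. Compound 10 mg/kg po 1 h prior. Ureter removed after 10 min, formamide-extracted 24 h at 60 °C, OD 600 nm.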

Cavia porcellus [2] = experiment: (§2) Inhibition of SP-induced plasma extravasation in guinea pig after peroral administration at a dose 15 mg/kg; format: functional; settings: route oral
How it was run: (§3)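 Male Hartley guinea pigs (350-400 g), pentobarbital-anaesthetised; Evans Blue 30 mg/kg iv, then 5 min later SP (20 nM, 50 μL/site) intradermally. Dorsal skin punches extracted in formamide 24 h, 60 °C; OD 600 nm.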

Cavia porcellus [3] = organism: Cavia porcellus; experiment: Inhibition of capsaicin-induced plasma extravasation after 10 mL injection of 30 uM capsaicin in to the peritoneal cavity of guinea pig ureter; format: functional; how it was run: as §1
Substance-P receptor = Substance-P receptor (Homo sapiens, UniProt P25103); experiment: Binding affinity towards Tachykinin receptor 1 in human IM-9 cells using [3H]-substance P as ligand; format: cell-based
Chain of Substance-P receptor (P25103 whole entry): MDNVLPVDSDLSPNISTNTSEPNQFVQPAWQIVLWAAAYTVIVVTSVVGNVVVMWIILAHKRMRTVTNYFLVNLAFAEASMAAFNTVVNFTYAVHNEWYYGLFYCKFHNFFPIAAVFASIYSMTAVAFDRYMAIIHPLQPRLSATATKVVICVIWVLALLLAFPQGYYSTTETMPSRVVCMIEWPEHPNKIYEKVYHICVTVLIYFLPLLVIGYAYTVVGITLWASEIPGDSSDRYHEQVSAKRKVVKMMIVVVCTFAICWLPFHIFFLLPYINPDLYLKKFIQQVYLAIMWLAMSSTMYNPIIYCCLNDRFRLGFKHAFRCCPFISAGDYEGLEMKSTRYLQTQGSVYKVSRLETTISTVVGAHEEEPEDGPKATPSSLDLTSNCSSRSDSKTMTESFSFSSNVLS
How it was run: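 Displacement of [³H]SP (0.5 nM final) from human IM-9 cell preparation in 50 mM TRIS-HCl pH 7.7 with MnCl2, BSA, bacitracin, leupeptin, […], phosphoramidon; 20 min, room temperature, dark. Filtration on polyethylenimine-soaked GF/B filters, scintillation counting. IC50 from six-point curves, duplicates; mean ± SEM of three experiments.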

Neuromedin-K receptor = target: T1, Neuromedin-K receptor (Cavia porcellus, UniProt P30098); experiment: Inhibitory activity against Tachykinin receptor 3 in guinea pig cortex [125I]-BH-eledoisin as radioligand
T1 sequence (P30098 whole entry): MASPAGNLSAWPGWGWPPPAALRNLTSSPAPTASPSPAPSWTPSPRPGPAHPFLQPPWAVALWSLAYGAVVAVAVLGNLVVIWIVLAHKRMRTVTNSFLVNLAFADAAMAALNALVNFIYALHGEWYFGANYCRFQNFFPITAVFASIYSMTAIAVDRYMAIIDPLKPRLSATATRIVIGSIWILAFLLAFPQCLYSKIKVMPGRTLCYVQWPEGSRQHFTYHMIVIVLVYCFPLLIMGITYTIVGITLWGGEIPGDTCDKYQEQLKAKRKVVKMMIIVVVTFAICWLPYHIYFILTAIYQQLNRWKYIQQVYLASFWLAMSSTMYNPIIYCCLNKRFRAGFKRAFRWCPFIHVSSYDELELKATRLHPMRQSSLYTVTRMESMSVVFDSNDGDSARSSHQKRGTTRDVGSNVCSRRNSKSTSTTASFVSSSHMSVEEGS
How it was run: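 Guinea pig cortical membranes (6 mg/mL) in 50 mM Tris-HCl with 1 mM MnCl₂, 50 μg/mL chymostatin, 0.02% BSA and 0.1 nM [¹²⁵I]BH-eledoisin final, with test compound, 60 min at 22 °C. Nonsaturable binding defined with 1 μM eledoisin. Filtration and radioactivity counting.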

Substance-K receptor = target: T2, Substance-K receptor (Mesocricetus auratus, UniProt P51144); experiment: Inhibitory activity against [125I]neurokinin binding to Tachykinin receptor 2 in hamster urinary bladder
T2 sequence (P51144 whole entry): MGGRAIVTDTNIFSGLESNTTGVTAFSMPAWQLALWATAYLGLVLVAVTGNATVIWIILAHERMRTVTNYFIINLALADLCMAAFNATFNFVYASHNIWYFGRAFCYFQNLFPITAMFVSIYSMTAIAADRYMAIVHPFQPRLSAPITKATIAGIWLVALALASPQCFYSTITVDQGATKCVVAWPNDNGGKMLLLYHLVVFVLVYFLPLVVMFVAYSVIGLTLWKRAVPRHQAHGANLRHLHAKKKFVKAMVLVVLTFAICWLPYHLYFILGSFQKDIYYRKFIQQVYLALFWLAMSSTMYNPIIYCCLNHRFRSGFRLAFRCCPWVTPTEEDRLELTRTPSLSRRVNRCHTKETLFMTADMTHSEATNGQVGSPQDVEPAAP

Cavia porcellus [4] = experiment: as §2; format: functional; settings: route oral; remark: listed apart in the source
How it was run: as §3, with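 “intradermally. Compound 15 mg/kg po 1 h before SP.” for “intradermally.”, “nm. Percent inhibition or ED50 with 95% confidence limits.” for “nm.”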

Cavia porcellus [5] = organism: Cavia porcellus; experiment: Ability to block SP-induced excitation of neurons in the locus coeruleus in guinea pig brain; format: functional

Clc1ccccc1CN[C@H]1C2CCN(CC2)[C@H]1C(c1ccccc1)c1ccccc1
inhibition in vivo at 50 mg/kg (Rattus norvegicus): < 43.9% | ED50 (Cavia porcellus [1]): 7 mg/kg | inhibition in vivo at 15 mg/kg (Cavia porcellus [2]): 38%

Clc1cccc(CN[C@H]2C3CCN(CC3)[C@H]2C(c2ccccc2)c2ccccc2)c1
inhibition in vivo at 50 mg/kg (Rattus norvegicus): < 52.8% | inhibition in vivo at 15 mg/kg (Cavia porcellus [2]): -6% | Inhibition (Cavia porcellus [3]): 23%

CCc1ccccc1CN[C@H]1C2CCN(CC2)[C@H]1C(c1ccccc1)c1ccccc1
inhibition in vivo at 50 mg/kg (Rattus norvegicus): 16.7% | IC50 (Substance-P receptor): 16.7 nM | ED50 (Cavia porcellus [1]): 4 mg/kg | inhibition in vivo at 15 mg/kg (Cavia porcellus [2]): 79%

COc1ccccc1CN[C@@H]1C2CCN(CC2)[C@@H]1C(c1ccccc1)c1ccccc1
inhibition in vivo at 50 mg/kg (Rattus norvegicus): < 66.9% | ED50 (Cavia porcellus [1]): 6 mg/kg | inhibition in vivo at 15 mg/kg (Cavia porcellus [2]): 39%

COc1ccccc1CN[C@H]1C2CCN(CC2)[C@@H]1C(c1ccccc1)c1ccccc1
inhibition in vivo at 50 mg/kg (Rattus norvegicus): 11.3% | inhibition in vivo at 15 mg/kg (Cavia porcellus [2]): 28% | Inhibition (Cavia porcellus [3]): 18%

c1ccc(CN[C@H]2C3CCN(CC3)[C@H]2C(c2ccccc2)c2ccccc2)cc1
inhibition in vivo at 50 mg/kg (Rattus norvegicus): 0% | IC50 (Substance-P receptor): 16 nM | inhibition in vivo at 15 mg/kg (Cavia porcellus [2]): -9% | Inhibition (Cavia porcellus [3]): -21%

Clc1ccc(CN[C@H]2C3CCN(CC3)[C@H]2C(c2ccccc2)c2ccccc2)cc1
inhibition in vivo at 50 mg/kg (Rattus norvegicus): < 27% | inhibition in vivo at 15 mg/kg (Cavia porcellus [2]): 8% | Inhibition (Cavia porcellus [3]): 34%

COc1ccccc1CN[C@H]1C2CCC(CC2)[C@H]1C(c1ccccc1)c1ccccc1
IC50 (Substance-P receptor): > 32000 nM | inhibition in vivo at 15 mg/kg (Cavia porcellus [2]): -9% | Inhibition (Cavia porcellus [3]): -67%

COc1ccccc1CN[C@H]1C2CCN(CC2)[C@H]1Cc1ccccc1
inhibition in vivo at 50 mg/kg (Rattus norvegicus): 0% | IC50 (Substance-P receptor): 487 nM | inhibition in vivo at 15 mg/kg (Cavia porcellus [2]): 35% | Inhibition (Cavia porcellus [3]): -30%

COc1ccccc1CN(C)[C@H]1C2CCN(CC2)[C@H]1C(c1ccccc1)c1ccccc1
inhibition in vivo at 15 mg/kg (Cavia porcellus [2]): 13% | Inhibition (Cavia porcellus [3]): -13%

COc1ccccc1CN[C@H]1C2CCN(CC2)[C@H]1C(c1ccccc1)c1ccccc1 [CP-96345]
inhibition in vivo at 50 mg/kg (Rattus norvegicus): < 76.2% | IC50 (Neuromedin-K receptor): > 10 µM | IC50 (Substance-K receptor): > 10 µM | ED50 (Cavia porcellus [4]): 4.4 mg/kg | ED50 (Cavia porcellus [1]): 2.3 mg/kg | IC50 (Cavia porcellus [5]): 90 nM
